pIC50: −log10 of the molar value. Activity calls are given as the source filed them. The rule behind the calls is not given here.
Columns and labels:
HCT-116 [1] = test: Cell cycle arrest in human HCT116 cells assessed as increase of multinucleated octoploid 8 N DNA at 4 uM after 24 hrs by flow cytometry; assay type: functional, cell-based
Procedure, shortened: (§1)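 HCT-116 cells exposed to 4 μM for 24 h, then trypsinized, PBS-washed, fixed in ice-cold 70% ethanol at -20 °C overnight. Cells were washed twice in PBS and stained 30 min in PBS with 2 μg/mL RNase A and 5 μg/mL propidium iodide. DNA content was read by flow cytometry to score 4 N and ≥8 N populations.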

[2] = molecular target: Receptor-type tyrosine-protein kinase FLT3 (Homo sapiens, UniProt P36888); test: Inhibition of FLT3 by radiometric method
[3] = molecular target: RAF proto-oncogene serine/threonine-protein kinase (Homo sapiens) (UniProt P04049); test: Inhibition of c-Raf at 1 uM by radiometric method
Aurora kinase B = Aurora kinase B (Homo sapiens, UniProt Q96GD4); test: Inhibition of recombinant aurora B
Chain of Aurora kinase B (Q96GD4 whole entry): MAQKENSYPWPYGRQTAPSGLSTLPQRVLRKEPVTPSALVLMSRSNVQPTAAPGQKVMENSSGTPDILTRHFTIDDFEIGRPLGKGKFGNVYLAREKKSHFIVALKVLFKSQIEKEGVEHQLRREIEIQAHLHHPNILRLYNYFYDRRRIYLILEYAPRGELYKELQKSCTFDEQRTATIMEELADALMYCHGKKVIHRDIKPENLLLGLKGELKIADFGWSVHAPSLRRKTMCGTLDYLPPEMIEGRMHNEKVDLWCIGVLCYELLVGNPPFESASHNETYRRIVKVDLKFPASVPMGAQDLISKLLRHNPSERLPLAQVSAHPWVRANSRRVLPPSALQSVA

HeLa = test: Antiproliferative activity against human HeLa cells after 72 hrs by cell titer 96 assay; assay type: functional, cell-based
[4] = molecular target: RAC-alpha serine/threonine-protein kinase (Homo sapiens) (UniProt P31749); test: Inhibition of AKT1 at 1 uM by radiometric method
Chain of RAC-alpha serine/threonine-protein kinase (Homo sapiens) (P31749 whole entry): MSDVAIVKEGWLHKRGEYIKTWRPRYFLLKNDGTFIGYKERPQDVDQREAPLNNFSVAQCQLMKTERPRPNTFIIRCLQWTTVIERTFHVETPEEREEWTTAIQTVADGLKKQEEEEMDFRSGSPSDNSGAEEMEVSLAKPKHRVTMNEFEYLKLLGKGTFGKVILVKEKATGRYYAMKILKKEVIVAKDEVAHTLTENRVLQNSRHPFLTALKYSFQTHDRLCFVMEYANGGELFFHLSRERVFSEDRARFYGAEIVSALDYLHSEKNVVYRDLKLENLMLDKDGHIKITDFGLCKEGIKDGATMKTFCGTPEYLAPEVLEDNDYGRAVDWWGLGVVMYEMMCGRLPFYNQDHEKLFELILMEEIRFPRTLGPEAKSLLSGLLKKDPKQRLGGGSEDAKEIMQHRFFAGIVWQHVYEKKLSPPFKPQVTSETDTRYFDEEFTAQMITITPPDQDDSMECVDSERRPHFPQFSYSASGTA

[5] = molecular target: T1, Aurora kinase A (Homo sapiens) (UniProt O14965); test: Inhibition of aurora A in human HCT116 cells assessed as reduction of phosphorylated histone H3 at ser10 level measured at 1.25 to 40 uM after 3 hrs by Western blot analysis; assay type: cell-based; details: HCT-116
T1 sequence (whole entry): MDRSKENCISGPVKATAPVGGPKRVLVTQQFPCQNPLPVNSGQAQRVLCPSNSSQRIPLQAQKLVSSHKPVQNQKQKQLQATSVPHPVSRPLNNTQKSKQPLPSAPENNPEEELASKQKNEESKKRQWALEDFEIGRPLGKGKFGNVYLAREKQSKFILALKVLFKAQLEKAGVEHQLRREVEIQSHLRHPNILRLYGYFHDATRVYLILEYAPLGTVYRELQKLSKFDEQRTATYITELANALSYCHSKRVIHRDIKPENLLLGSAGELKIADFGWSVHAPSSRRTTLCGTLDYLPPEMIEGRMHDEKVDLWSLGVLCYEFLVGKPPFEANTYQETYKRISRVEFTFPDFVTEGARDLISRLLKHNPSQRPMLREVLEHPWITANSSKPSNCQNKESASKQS
Procedure, shortened: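 HCT-116 cells were synchronized at G2/M with 200 ng/mL nocodazole for 17 h, then given inhibitor for a further 3.0 h. Cells were PBS-washed, boiled in 2× SDS sample buffer, and run on SDS-PAGE with immunoblotting. Rabbit antibodies detected pT288 Aurora A, total Aurora A, pS10 histone H3 and total H3; β-actin served as loading control.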

[6] = molecular target: Ephrin type-A receptor 1 (Homo sapiens) (UniProt P21709); test: Inhibition of EPHA1 at 1 uM by radiometric method
Aurora kinase A = molecular target: T2, Aurora kinase A (Homo sapiens, UniProt O14965); test: Inhibition of recombinant aurora A
T2 sequence (O14965 whole entry): T1 sequence (whole entry)

[7] = molecular target: Mitogen-activated protein kinase kinase kinase kinase 5 (Homo sapiens) (UniProt Q9Y4K4); test: Inhibition of MAP4K5 at 1 uM by KINOMEscan binding assay
Chain of Mitogen-activated protein kinase kinase kinase kinase 5 (Homo sapiens) (Q9Y4K4 whole entry, looked up): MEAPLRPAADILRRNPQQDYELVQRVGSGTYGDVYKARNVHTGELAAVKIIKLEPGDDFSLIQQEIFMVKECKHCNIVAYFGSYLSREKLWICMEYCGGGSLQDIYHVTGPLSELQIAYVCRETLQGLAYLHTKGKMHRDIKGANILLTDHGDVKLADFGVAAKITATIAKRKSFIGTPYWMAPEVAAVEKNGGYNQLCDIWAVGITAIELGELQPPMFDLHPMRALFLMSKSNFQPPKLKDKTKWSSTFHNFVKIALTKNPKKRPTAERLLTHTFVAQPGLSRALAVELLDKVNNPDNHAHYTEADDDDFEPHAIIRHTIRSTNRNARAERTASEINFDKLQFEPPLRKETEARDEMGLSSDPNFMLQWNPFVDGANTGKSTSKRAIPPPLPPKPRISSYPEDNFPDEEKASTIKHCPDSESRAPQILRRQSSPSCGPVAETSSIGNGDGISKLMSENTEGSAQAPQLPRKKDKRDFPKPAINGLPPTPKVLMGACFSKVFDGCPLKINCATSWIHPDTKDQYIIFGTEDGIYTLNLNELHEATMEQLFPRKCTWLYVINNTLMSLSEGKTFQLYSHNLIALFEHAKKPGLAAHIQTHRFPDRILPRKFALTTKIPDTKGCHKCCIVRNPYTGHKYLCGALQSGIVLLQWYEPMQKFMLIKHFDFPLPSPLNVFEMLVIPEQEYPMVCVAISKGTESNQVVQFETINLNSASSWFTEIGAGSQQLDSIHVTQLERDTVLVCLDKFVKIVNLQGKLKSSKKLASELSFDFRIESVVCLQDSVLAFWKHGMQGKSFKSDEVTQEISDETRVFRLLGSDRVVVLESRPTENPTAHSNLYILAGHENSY

HCT-116 [8] = test: Cell cycle arrest in human HCT116 cells assessed as increase of tetraploid 4N DNA at 4 uM after 24 hrs by flow cytometry; assay type: functional, cell-based; procedure, shortened: as §1
[9] = molecular target: Mitogen-activated protein kinase kinase kinase kinase 3 (Homo sapiens) (UniProt Q8IVH8); test: Inhibition of MAP4K3 at 1 uM by KINOMEscan binding assay
[10] = molecular target: Vascular endothelial growth factor receptor 2 (Homo sapiens, UniProt P35968); test: Inhibition of VEGFR2 by radiometric method
[11] = molecular target: Tyrosine-protein kinase JAK2 (Homo sapiens) (UniProt O60674); test: Inhibition of JAK2 at 1 uM by radiometric method
Chain of Tyrosine-protein kinase JAK2 (Homo sapiens) (O60674 whole entry): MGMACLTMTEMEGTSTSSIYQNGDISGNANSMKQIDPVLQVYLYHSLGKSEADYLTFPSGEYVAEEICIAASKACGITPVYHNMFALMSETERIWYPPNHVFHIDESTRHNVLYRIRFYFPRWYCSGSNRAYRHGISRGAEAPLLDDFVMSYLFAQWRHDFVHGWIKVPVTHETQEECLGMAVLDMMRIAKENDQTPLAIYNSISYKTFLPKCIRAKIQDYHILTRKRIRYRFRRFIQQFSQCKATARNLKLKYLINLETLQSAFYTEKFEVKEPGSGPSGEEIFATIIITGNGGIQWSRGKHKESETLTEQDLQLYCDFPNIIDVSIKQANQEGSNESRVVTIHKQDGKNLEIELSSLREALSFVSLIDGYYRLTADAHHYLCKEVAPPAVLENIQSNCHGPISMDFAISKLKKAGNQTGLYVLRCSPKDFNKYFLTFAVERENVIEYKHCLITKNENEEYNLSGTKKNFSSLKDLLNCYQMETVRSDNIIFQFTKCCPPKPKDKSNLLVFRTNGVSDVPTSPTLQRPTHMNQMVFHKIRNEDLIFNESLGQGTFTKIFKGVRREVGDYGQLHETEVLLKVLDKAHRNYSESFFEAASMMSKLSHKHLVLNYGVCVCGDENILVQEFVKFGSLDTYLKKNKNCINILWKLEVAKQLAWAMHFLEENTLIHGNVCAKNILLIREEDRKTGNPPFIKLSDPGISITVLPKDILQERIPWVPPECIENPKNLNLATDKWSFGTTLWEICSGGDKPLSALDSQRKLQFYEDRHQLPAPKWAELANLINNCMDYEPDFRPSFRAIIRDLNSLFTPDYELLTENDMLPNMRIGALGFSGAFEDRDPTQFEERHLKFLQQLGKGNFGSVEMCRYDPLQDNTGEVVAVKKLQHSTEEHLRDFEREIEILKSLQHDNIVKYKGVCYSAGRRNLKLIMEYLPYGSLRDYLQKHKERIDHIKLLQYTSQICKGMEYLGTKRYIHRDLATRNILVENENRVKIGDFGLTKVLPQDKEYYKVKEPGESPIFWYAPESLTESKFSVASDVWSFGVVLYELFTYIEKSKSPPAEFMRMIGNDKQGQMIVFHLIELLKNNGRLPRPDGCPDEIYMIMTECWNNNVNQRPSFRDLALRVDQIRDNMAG

[12] = molecular target: High affinity nerve growth factor receptor (Homo sapiens) (UniProt P04629); test: Inhibition of TRK at 1 uM by KINOMEscan binding assay
[13] = molecular target: Fibroblast growth factor receptor 1 (Homo sapiens) (UniProt P11362); test: Inhibition of FGFR1 at 1 uM by radiometric method
[14] = molecular target: Serine/threonine-protein kinase 10 (Homo sapiens) (UniProt O94804); test: Inhibition of LOK at 1 uM by KINOMEscan binding assay
Chain of Serine/threonine-protein kinase 10 (Homo sapiens) (O94804 whole entry, looked up): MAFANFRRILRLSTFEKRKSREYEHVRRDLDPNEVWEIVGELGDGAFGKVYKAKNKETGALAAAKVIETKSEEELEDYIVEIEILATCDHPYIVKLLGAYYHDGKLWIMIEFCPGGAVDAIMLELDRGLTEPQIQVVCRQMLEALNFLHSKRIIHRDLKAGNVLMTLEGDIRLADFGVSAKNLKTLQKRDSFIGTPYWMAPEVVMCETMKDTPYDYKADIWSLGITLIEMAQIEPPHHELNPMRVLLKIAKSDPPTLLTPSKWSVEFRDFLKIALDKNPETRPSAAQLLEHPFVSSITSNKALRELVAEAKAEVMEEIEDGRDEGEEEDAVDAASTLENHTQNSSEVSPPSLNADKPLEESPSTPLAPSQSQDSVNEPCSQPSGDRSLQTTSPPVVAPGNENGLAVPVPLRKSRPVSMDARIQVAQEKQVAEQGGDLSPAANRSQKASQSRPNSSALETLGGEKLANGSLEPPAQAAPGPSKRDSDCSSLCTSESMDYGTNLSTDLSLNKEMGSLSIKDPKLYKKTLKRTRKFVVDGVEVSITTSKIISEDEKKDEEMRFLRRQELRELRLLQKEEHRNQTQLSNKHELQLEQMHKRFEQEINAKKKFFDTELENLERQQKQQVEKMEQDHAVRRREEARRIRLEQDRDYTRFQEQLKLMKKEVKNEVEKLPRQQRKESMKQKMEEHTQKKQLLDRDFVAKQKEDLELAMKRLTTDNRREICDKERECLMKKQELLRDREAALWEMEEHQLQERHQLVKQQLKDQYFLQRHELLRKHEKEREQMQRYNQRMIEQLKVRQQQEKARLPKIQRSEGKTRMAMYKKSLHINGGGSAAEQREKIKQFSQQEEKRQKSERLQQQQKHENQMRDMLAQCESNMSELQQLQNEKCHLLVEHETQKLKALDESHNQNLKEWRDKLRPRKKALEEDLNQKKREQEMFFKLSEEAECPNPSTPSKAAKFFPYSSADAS

[15] = molecular target: Tyrosine-protein kinase receptor UFO (Homo sapiens) (UniProt P30530); test: Inhibition of AXL at 1 uM by KINOMEscan binding assay
[16] = molecular target: PI3K p110 beta/p85 alpha (Homo sapiens) (UniProt P27986+P42338); test: Inhibition of PI3K (p110beta/p85-alpha) at 1 uM by radiometric method; assay type: protein-complex assay
[17] = molecular target: Serine/threonine-protein kinase mTOR (Homo sapiens) (UniProt P42345); test: Inhibition of mTOR at 1 uM by radiometric method
[18] = molecular target: Macrophage colony-stimulating factor 1 receptor (Homo sapiens, UniProt P07333); test: Inhibition of CSF1R by radiometric method
[19] = molecular target: Epidermal growth factor receptor (Homo sapiens) (UniProt P00533); test: Inhibition of EGFR at 1 uM by radiometric method
Chain of Epidermal growth factor receptor (Homo sapiens) (P00533 whole entry): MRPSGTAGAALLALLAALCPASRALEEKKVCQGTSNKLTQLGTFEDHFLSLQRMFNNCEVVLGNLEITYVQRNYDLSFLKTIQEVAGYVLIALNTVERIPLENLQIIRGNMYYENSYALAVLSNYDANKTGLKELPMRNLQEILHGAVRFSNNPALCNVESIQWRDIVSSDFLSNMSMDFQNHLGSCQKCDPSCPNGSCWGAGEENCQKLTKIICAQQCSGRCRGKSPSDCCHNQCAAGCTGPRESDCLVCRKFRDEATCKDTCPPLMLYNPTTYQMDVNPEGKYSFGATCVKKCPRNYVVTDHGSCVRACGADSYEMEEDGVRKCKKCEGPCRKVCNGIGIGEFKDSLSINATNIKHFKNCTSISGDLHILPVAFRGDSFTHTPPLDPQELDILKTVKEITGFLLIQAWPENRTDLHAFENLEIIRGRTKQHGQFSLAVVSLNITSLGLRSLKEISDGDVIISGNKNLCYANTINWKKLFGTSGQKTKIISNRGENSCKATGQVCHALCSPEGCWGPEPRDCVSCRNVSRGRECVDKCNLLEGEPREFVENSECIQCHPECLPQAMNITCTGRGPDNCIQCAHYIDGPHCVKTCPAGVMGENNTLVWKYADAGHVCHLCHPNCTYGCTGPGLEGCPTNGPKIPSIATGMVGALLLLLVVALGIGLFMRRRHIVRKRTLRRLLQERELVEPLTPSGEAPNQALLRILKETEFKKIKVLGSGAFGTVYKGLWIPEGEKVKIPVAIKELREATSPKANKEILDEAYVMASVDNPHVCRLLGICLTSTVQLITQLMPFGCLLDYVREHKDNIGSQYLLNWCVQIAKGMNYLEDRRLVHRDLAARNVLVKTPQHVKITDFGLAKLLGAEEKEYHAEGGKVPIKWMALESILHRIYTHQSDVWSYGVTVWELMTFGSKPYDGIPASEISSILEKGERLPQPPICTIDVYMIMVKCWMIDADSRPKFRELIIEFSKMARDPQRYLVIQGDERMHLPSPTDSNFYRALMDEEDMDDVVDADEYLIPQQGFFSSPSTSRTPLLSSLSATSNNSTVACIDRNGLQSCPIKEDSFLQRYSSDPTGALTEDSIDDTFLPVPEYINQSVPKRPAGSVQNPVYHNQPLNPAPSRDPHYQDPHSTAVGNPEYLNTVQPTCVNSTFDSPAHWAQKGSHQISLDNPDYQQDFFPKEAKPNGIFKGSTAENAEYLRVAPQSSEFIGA

[20] = molecular target: Tyrosine-protein kinase ABL1 (Homo sapiens) (UniProt P00519); test: Inhibition of ABL1 at 1 uM by radiometric method
HCT-116 [21] = test: Antiproliferative activity against human HCT116 cells after 72 hrs by [3H]thymidine incorporation assay; assay type: functional, cell-based

inhibition [3] [%]	inhibition [4] [%]	inhibition [5]	inhibition [6] [%]	residual activity [7] [%]	residual activity [9] [%]	inhibition [11] [%]	residual activity [12] [%]	inhibition [13] [%]	residual activity [14] [%]	residual activity [15] [%]	inhibition [16] [%]	inhibition [17] [%]	pIC50 [18]	inhibition [19] [%]	Structure (SMILES)	other results
-7	9	Active	24	< 10	< 10	-3	< 10	41	< 10	< 10	-2	25	> 6.00	4	CN(C)CCCc1c(/C=C2\C(=O)Nc3ccc(NS(=O)(=O)c4ccccc4)cc32)[nH]c2c1C(=O)CCC2	Activity (HCT-116 [1]): Active; pIC50 [2]: > 6.00; pIC50 (Aurora kinase B): 6.63; pIC50 (HeLa): 5.11; pIC50 (Aurora kinase A): 5.66; Activity (HCT-116 [8]): Active; pIC50 [10]: > 6.00
-8	11	Active	29	< 10	< 10	30	< 10	77	< 10	< 10	1	9	< 6.00	5	CCOC(=O)CCc1c(/C=C2\C(=O)Nc3ccc(NS(=O)(=O)c4ccccc4)cc32)[nH]c2c1C(=O)CCC2	inhibition [20]: 31%; pIC50 (HCT-116 [21]): 5.99
